Results as given in PubChem BioAssay.
Activity calls are given as the source filed them.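 The calls were made as follows, unless noted: active = NADPH fluorescence slope more negative than the mean of all samples by about 3 SD, 99.7% confidence; inactive = the rest.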

Experiments:
[1] = inhibitors of TNFa-induced NFkB p65 translocation, primary screen, imaging, HUVEC, MLSMR starter and 10KST1 sets (AID 438;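 active = inhibition above 20% together with a positive visual image hit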;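 also: compound added about 3h40 before a 20 min TNFalpha stimulation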;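 as to inhibition: signal is the nuclear over cytoplasmic p65 intensity ratio per well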); conditions: HUVEC TNFa-induced p65 nuclear translocation; cell count: measured here: nuclei count (cytotoxicity indicator), at 2.08 µM; inhibition: at 2 µM, stronger effect = higher value, 0% TNFa-plus-vehicle, 100% no-TNFa wells
[2] = endothelial E-selectin expression blockers – imaging, HUVEC, immunofluorescence, MLSMR starter and 10KST1 sets, primary screen (AID 487;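 active = visually confirmed hit in the image check and inhibition above 20%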;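 as to inhibition: signal is fraction of cell area covered by stained E-selectin grains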;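 as to nuclei count: 100% = median nuclei count of all wells on the same plate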); conditions: HUVEC TNFalpha-induced E-selectin immunofluorescence imaging, at 2 µM; inhibition: stronger effect = higher value; nuclei count: measured here: cell number, toxicity
[3] = Primary imaging screen for DUSP6 inhibitors that restore phospho-Erk in transfected HeLa cells, chemical complementation (AID 609;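 active = compounds giving at least 50% inhibition in the cell-based MKP-3 phosphatase rescue imaging test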;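 as to inhibition: phospho-Erk level distribution per well compared with pooled transfected vehicle control wells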); conditions: HeLa MKP-3 transfected, phospho-Erk imaging KS statistic, at 10 µM, cells stimulated with TPA for 15 min
[4] = target: Dual specificity protein phosphatase 6 (Homo sapiens) (UniProt Q16828); assay: as above; conditions: HeLa MKP-3 transfected, phospho-Erk imaging KS statistic; at 10 µM; stronger effect = higher value; cells stimulated with TPA for 15 min
Chain of Dual specificity protein phosphatase 6 (Homo sapiens) (Q16828 whole entry, looked up): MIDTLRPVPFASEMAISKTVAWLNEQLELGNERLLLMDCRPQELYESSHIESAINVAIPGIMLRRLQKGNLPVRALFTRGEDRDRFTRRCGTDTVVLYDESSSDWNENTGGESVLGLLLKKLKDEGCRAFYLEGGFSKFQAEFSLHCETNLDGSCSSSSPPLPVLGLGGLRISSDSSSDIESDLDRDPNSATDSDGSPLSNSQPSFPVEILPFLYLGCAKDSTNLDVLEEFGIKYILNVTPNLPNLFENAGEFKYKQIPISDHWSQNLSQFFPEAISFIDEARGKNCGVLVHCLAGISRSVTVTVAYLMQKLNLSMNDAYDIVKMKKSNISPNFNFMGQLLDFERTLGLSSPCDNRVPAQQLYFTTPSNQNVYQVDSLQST

[5] = target: Voltage-gated potassium channel subunit beta-2 (Rattus norvegicus) (UniProt P62483); assay: inhibitors of rat Kvbeta2 reductase activity – biochemical, NADPH fluorescence, primary screen (AID 622;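 active = fluorescence slope higher than the sample average by over 3 SD, cut at about -0.22 in these data, passing the limit was not always enough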;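 also: slope of raw intensity against log time taken from 70 to 1610 s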); conditions: recombinant KvBeta, 4-cyanobenzaldehyde reduction, at 10 µM, stronger effect = higher value
Chain of Voltage-gated potassium channel subunit beta-2 (Rattus norvegicus) (P62483 whole entry, looked up): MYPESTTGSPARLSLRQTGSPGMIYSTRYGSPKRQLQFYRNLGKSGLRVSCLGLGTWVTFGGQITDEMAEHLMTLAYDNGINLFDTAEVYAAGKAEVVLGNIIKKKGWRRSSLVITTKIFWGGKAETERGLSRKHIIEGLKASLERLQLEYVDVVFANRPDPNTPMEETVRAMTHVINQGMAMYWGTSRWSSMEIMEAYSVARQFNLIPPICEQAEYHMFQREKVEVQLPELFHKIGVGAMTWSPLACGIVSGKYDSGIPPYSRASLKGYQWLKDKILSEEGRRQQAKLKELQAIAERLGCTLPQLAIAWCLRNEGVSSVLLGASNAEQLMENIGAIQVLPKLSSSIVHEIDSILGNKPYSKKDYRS

[6] = target: Voltage-gated potassium channel subunit beta-2 (Rattus norvegicus) (UniProt P62483); assay: enhancers of rat Kvbeta2 NADPH turnover – biochemical, NADPH fluorescence, primary screen (AID 623); conditions: Recombinant KvBeta, NADPH fluorescence decrease slope, 10 min; at 10 µM; stronger effect = lower value;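 also: fluorescence intensity change per second fitted from 20 to 320 s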
[7] = target: Alpha-2C adrenergic receptor (Homo sapiens) (UniProt P18825); assay: compounds altering alpha2C-coupled GIRK flux – cell-based, HEK293 alpha2C/GIRK1/2, thallium flux, primary screen (AID 624;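 active = fluorescence slope after compound addition differing from the mean of all screened samples at 99.7% confidence, in either direction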;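 also: slope of fluorescence ratio to pre-addition baseline per second over 15 to 24 s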); conditions: thallium flux BTC fluorescence, at 10 µM, actives lie on both sides
Chain of Alpha-2C adrenergic receptor (Homo sapiens) (P18825 whole entry, looked up): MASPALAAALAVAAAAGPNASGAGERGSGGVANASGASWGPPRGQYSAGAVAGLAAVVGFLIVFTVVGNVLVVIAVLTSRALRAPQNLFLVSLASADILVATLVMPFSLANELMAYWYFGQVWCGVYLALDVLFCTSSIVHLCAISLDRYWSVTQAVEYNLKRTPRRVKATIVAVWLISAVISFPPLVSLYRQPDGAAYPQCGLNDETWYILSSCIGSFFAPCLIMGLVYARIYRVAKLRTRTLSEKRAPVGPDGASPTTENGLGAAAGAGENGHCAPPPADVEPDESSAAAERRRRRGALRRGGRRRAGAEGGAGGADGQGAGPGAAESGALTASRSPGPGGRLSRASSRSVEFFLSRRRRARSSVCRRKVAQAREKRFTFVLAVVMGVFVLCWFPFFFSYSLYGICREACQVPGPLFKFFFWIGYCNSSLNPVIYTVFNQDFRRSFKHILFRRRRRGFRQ

[8] = inhibitors of larval lipid processing in zebrafish, primary screen, whole organism, PED6 fluorescence, gall bladder and intestine (AID 686;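 active = a full or partial loss of lipid-probe fluorescence in the fish gall bladder, intestine or both, judged by eye; inactive = no fluorescence loss, or compound toxic to the fish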;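 also: larvae 5 to 7 days old with five fish per well; signal comes from phospholipase A2 cleavage of quenched PED6 carried via bile; overnight exposure to compound and PED6 before scoring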); conditions: Zebrafish larvae PED6 lipid processing, fluorescence scoring; screened at 20 µM (by protocol)
Summary of the method: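 Doses: 20 µM single dose. Test system: live zebrafish larvae aged 5-7 days, whole organism. Quantity: five larvae per well. Measured by: By-eye fluorescence microscopy. Reagent: ingested quenched lipid PED6 at 100 nM. Read-out: visual per-well fluorescence inhibition score. Times: overnight exposure of larvae to compound plus PED6.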

[9] = loss of swimming-algae plug formation – whole organism, Chlamydomonas reinhardtii, WT vs cilia-less mutant, absorbance, 96-well, primary screen (AID 463189;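 active = inhibition at or above 50% relative to wild type and mutant plate controls; inactive = inhibition below 50%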;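 also: 0% = wild type cc124 cells in DMSO and 100% = ciliumless bld1 mutant cells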); conditions: Chlamydomonas reinhardtii gravitaxis, OD600 absorbance, 2 days; at 10 µM; stronger effect = higher value
[10] = measured here: cell density z-score
[11] = measured here: nuclear c-Myc green intensity z-score
[12] = measured here: nuclear pErk red intensity z-score, stronger effect = higher value

Structure (SMILES)	cell count [1]	inhibition [1]	inhibition [2]	nuclei count [2] [%]	z-score [3, 10]	z-score [3, 11]	z-score [3, 12]	inhibition [4]	fluorescence slope [5]	NADPH fluorescence slope [6]	slope [7]	outcome [8]	inhibition [9]
C/C(CC1(O)C(=O)N(Cc2ccccc2)c2ccccc21)=N\O (stereo not given)	645	-11.4% (inactive)	-28.2% (inactive)	182	-1.05	-1.05	1.51	-7.79% (inactive)	-0.464 (inactive)	-0.000206 (inactive)	0.0275 (active)	inactive	-6.97% (inactive)
COc1cccc(-c2nc(N3CCCCC3)c3ccccc3n2)c1O	528	1.2% (inactive)	-31.1% (inactive)	142	1.81	0.268	-0.772	1.6e-07% (inactive)	-0.405 (inactive)	-3.2e-05 (inactive)	0.0042 (inactive)	inactive	15% (inactive)
ClC(Br)=C(n1cnc2ccccc21)n1cnc2ccccc21	536	-11% (inactive)	-108% (inactive)	155	1.2	-0.506	-1.02	16.1% (inactive)	-0.523 (inactive)	-3.7e-05 (inactive)	0.00536 (inactive)	inactive	30.5% (inactive)
Clc1ccc(-c2nnc3sc(Cc4cccs4)nn23)cc1	671	-3.4% (inactive)	-156% (inactive)	134	0.365	-1.12	-1.66	22.7% (inactive)	-0.451 (inactive)	-4.9e-05 (inactive)	0.00474 (inactive)	inactive	19.8% (inactive)
Cn1c(=O)n(C)c2cc(C(=O)c3ccccc3)ccc21	534	-14.4% (inactive)	24.3% (inactive)	180	2.47	-0.33	-1.62	20.2% (inactive)	-0.53 (inactive)	-6.3e-05 (inactive)	0.00503 (inactive)	inactive	-6.61% (inactive)
CC(=O)OCc1c(COC(C)=O)[n+](=O)c2ccccc2n1[O-]	523	-7% (inactive)	-114% (inactive)	156	0.0201	-0.163	-0.453	2.46% (inactive)	-0.322 (inactive)	1.5e-05 (inactive)	0.00492 (inactive)	inactive	17% (inactive)
C=CCNC(=O)C(C#N)c1nc2ccccc2nc1N1CCCCCC1 (stereo not given)	537	-1.4% (inactive)	-190% (inactive)	178	-1.46	1.13	1.59	15% (inactive)	-0.302 (inactive)	-1.1e-05 (inactive)	-0.000734 (inactive)	inactive	10.7% (inactive)
O=C1[C@@H]2[C@H](C(=O)N1n1cnnc1)[C@H]1C=C[C@@H]2C1	618	-4.3% (inactive)	-49.4% (inactive)	143	-1.23	-0.0869	-0.601	4.25% (inactive)	-0.529 (inactive)	-6.9e-05 (inactive)	0.00514 (inactive)	inactive	13.5% (inactive)
CC(=O)N/C(=N/c1nc(C)cc(C)n1)Nc1ccc(NC(C)=O)cc1	647	3.8% (inactive)	-35% (inactive)	154	1.7	-1.09	-1.09	-1.12% (inactive)	-0.509 (inactive)	-6.6e-05 (inactive)	0.00481 (inactive)	inactive	1.67% (inactive)
Cc1nn2c(-c3ccc(Cl)cc3)nnc2s1	551	-6.5% (inactive)	-65.8% (inactive)	86.3	-0.293	-0.329	0.206	-6.06% (inactive)	-0.421 (inactive)	-1.1e-05 (inactive)	0.00662 (inactive)	inactive	17.4% (inactive)
CC(C)Cc1[nH]c(=O)c(C#N)c2c1CCCC2	623	1.3% (inactive)	2.8% (inactive)	155	-1.11	0.566	0.412	5.65% (inactive)	-0.318 (inactive)	-9.4e-06 (inactive)	0.00948 (inactive)	inactive	16.6% (inactive)
Cc1nnc(C)n1/N=C/c1cccn1C	300	-9.7% (inactive)	-14.9% (inactive)	136	-0.977	2.09	-1.42	3.5% (inactive)	-0.412 (inactive)	-0.00014 (inactive)	0.00647 (inactive)	inactive	-5.16% (inactive)
O=C(NCCOCCOCCNC(=O)c1cccnc1)c1cccnc1	490	0.8% (inactive)	-165% (inactive)	151	-2.67	-0.0249	-0.654	34.8% (inactive)	-0.514 (inactive)	-7.5e-05 (inactive)	0.00454 (inactive)	inactive	-5.31% (inactive)
CN(C)CCCOC(=O)C1c2ccccc2Oc2ccccc21	542	1.3% (inactive)	31.3% (inactive)	169	-1.43	-0.729	0.0446	-8.76% (inactive)	-0.329 (inactive)	-1.7e-05 (inactive)	0.00512 (inactive)	inactive	8% (inactive)
COc1ccc(C2CC(=O)c3sc(N)nc3C2)cc1 (stereo not given)	424	-15.2% (inactive)	-328% (inactive)	147	0.261	-0.0796	-0.89	26.6% (inactive)	-0.408 (inactive)	-1.9e-05 (inactive)	0.00734 (inactive)	inactive	0.76% (inactive)
[N-]=[N+]=CC(=O)c1ccnc(C(=O)C=[N+]=[N-])c1	544	-10.2% (inactive)	-164% (inactive)	136	1.23	-1.66	-0.478	21.8% (inactive)	-0.54 (inactive)	-6.3e-05 (inactive)	0.00557 (inactive)	inactive	3.22% (inactive)
Cc1cc(C)n(C(=O)CSc2nc3ccccc3o2)n1	551	-6.6% (inactive)	-100% (inactive)	138	0.355	0.587	0.0282	19.8% (inactive)	-0.488 (inactive)	-4.3e-05 (inactive)	0.00455 (inactive)	inactive	25.1% (inactive)
CCOC(=O)C1=C(C)NC(=O)NC1c1ccc2c(c1)OCO2 (stereo not given)	603	-9.5% (inactive)	-11.9% (inactive)	154	0.562	0.385	-0.648	-13.3% (inactive)	-0.387 (inactive)	-7.4e-05 (inactive)	0.00581 (inactive)	inactive	-6.75% (inactive)
COc1cc(=O)n2c(-c3ccccc3)csc2n1	628	0% (inactive)	-58.9% (inactive)	153	-1.46	1.4	0.777	13.2% (inactive)	-0.465 (inactive)	-0.000258 (inactive)	0.00547 (inactive)	inactive	5.32% (inactive)
COc1cccc(C(=O)N2CCN(S(=O)(=O)Cc3ccccc3)CC2)c1OC	424	-16.3% (inactive)	-254% (inactive)	195	0.309	-0.845	-0.459	12.7% (inactive)	-0.291 (inactive)	1.9e-05 (inactive)	0.00419 (inactive)	inactive	17.5% (inactive)
